Measured values reported in PubChem BioAssay.
Records with an inconclusive call do not appear.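 Rule for the calls, unless noted: active = RAM network inhibition above 8.4% in each of two replicates, 3 SD over the compound average; inconclusive = above 8.4% inhibition in only one replicate; inactive = 8.4% inhibition or less in each replicate.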

What was measured:
[1] = OD615 S. cerevisiae growth inhibition, permissive medium, pilot counter-assay, permissive growth control for S. cerevisiae lifespan shortening project (AID 705;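 active = growth inhibition above 25% in both replicates, a cutoff set 3 SD above the mean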); conditions: OD615, 24 h, at 10 µM, active compounds read high
How it was run: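 Material: engineered DeaD yeast; Compound: one dose 10 µM, DMSO 0.25% final; Detection: absorbance (optical density) at 615 nm; Buffer or medium: permissive raffinose/galactose medium; Timing: 24 h exposure, 30 °C.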

[2] = Restrictive medium S. cerevisiae growth inhibition, OD615, pilot screen of yeast lifespan reduction project, restrictive growth control (AID 706;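 active = growth inhibition above a set limit, 3 SD over mean compound inhibition, in both replicates, cut at about 43% in these data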;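 note: modified DeaD lifespan yeast strain shifted to restrictive glucose medium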); conditions: OD615, 48 h, at 10 µM, active compounds read high
How it was run: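 Buffer or medium: restrictive glucose medium (CSMM-D); test system: modified S. cerevisiae; doses: single dose of 10 µM compound final, 0.25% DMSO; schedule: 48 h compound exposure at 30 °C; detection: absorbance (optical density) measured at 615 nm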

[3] = viability gain of MRP-1-high H69AR cells under doxorubicin, pilot screen, MRP-1 activator project, CellTiter-Glo, duplicate (AID 807;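 active = viability increase at or above a cutoff of the median across tested compounds plus 3 SD, cut at about 8.5% in these data, passing the limit was not always enough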;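 note: compound pretreatment 18-22 h then 72 h combined with doxorubicin; 0% = doxorubicin alone and 100% = vehicle without doxorubicin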); conditions: H69AR viability with doxorubicin, CellTiter-Glo luminescence; at 10 µM; active compounds read high
[4] = growth suppression of beta-catenin knockout HCT116, pilot screen, human colon tumor cells (AID 823;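 active = cell viability at or below a set limit in both duplicate runs, the limit being the all-compound median minus 4 SD, cut at about 23% in these data, passing the limit was not always enough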;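 note: 0% = wells killed by 20 µM Hyamine and 100% = untreated DMSO cell wells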); conditions: CellTiter-Glo, 60 h, at 10 µM, active compounds read low
[5] = growth suppression of PTEN-deleted HCT116, pilot screen, cell-based, HCT116 clonal line, CellTiter-Glo (AID 824;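 active = viability at or below 27.92% in each of two runs, the all-compound median minus 4 SD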;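 note: 0% = 20 µM Hyamine control and 100% = vehicle cell control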); conditions: 60 h, at 10 µM, active compounds read low
[6] = inhibitors of the yeast RAM network, pilot screen, dse1pr::URA3 reporter, 5-FOA selection (AID 869;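 active = inhibition over a set limit, the all-compound mean plus 3 SD, in both replicate runs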;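 note: 0% = DMSO wells with no growth and 100% = 10 µM 1-NA-PP1 with full growth; RAM network block rescues cells from 5-FOA so hits raise OD615 growth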); conditions: S. cerevisiae dse1pr::URA3 5-FOA growth, OD615, 2 d; at 10 µM; active compounds read high; strain carries analog-sensitive mutant Cbk1 kinase
[7] = RAM signaling pathway blockade in yeast – S. cerevisiae, Pdr1DBD-CYC8 efflux-inhibited sensitized strain, primary screen (AID 1298);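 note: 0% = DMSO untreated cells without growth and 100% = 10 µM 1-NA-PP1 full growth; higher means more yeast growth rescued from 5-FOA killing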; conditions: S. cerevisiae cbk1-as DSE1-URA3 strain, 5-FOA growth OD615, 2 d; at 50 µM; active compounds read high

C=C(C)CSC1=C(C#N)C(c2ccccc2)CC(=O)N1 (stereo not drawn)
inactive: growth inhibition [1] -13.1% | growth inhibition [2] -8.52% | viability increase [3] -2.09% | viability [4] 86.6% | viability [5] 84.1% | inhibition [6] 0.55% | RAM network inhibition [7] 4.86%

Cc1nnc(Sc2nc3c(c(=O)[nH]c(=O)n3C)n2CCc2ccccc2)s1
inactive: growth inhibition [1] -17.6% | growth inhibition [2] -13.6% | viability increase [3] -0.89% | viability [4] 102% | viability [5] 100% | inhibition [6] 0.16% | RAM network inhibition [7] 8.3%

CCOc1nonc1C(=N)/C(C(C)=O)=C(\C)O
inactive: growth inhibition [1] -12.6% | growth inhibition [2] -12.1% | viability increase [3] -1.06% | viability [4] 104% | viability [5] 98% | inhibition [6] 1.42% | RAM network inhibition [7] -0.48%

CC(NC(=O)COc1ccccc1)C(c1ccccc1)N1CCN(C)CC1 (stereo not drawn)
inactive: growth inhibition [1] -4.2% | growth inhibition [2] -7.49% | viability increase [3] -3.94% | viability [4] 97% | viability [5] 96.8% | inhibition [6] 1.02% | RAM network inhibition [7] 4.65%

CC(=O)N1CCC(N(CCCOC(C)C)C(=O)Nc2ccc(Cl)cc2)CC1
inactive: growth inhibition [1] -2.75% | growth inhibition [2] 0.145% | viability increase [3] -0.86% | viability [4] 93% | viability [5] 95.9% | inhibition [6] 0.365% | RAM network inhibition [7] 3.16%

Cc1sc2ncnc(SCC(=O)c3cccs3)c2c1C
inactive: growth inhibition [1] 6.02% | growth inhibition [2] 10.6% | viability increase [3] -1.23% | viability [4] 100% | viability [5] 94.3% | inhibition [6] 0.73% | RAM network inhibition [7] 3.92%

CCCC(=O)Nc1cc(=O)n(C)c(=O)n1C
inactive: growth inhibition [1] -12.8% | growth inhibition [2] -4.53% | viability increase [3] -1.04% | viability [4] 103% | viability [5] 94.8% | inhibition [6] 0.76% | RAM network inhibition [7] -0.88%

Cc1ccccc1NC(=O)CCN1CCN(Cc2ccccc2)CC1
inactive: growth inhibition [1] -9.43% | growth inhibition [2] 3.58% | viability increase [3] -3.29% | viability [4] 94.8% | viability [5] 89.6% | inhibition [6] 1.85% | RAM network inhibition [7] 5.05%

Cc1c(C(=O)NCC(C)C)sc2nc(-c3ccc(F)cc3)cn12
inactive: growth inhibition [1] -13.9% | growth inhibition [2] -12% | viability increase [3] 1.99% | viability [4] 111% | viability [5] 103% | inhibition [6] 2.99% | RAM network inhibition [7] 10.7%

CCOc1ccc(-n2c(SCC(=O)Nc3ccc4c(c3)OCO4)nc3c(c2=O)SCC3)cc1
inactive: growth inhibition [1] 3.25% | growth inhibition [2] -5.91% | viability increase [3] -1.65% | viability [4] 92.5% | viability [5] 86.5% | inhibition [6] 1.83% | RAM network inhibition [7] 4.16%

O=C(O)CSc1cccc2cccc(C(=O)O)c12
inactive: growth inhibition [1] -0.49% | growth inhibition [2] 4.41% | viability increase [3] -2.27% | viability [4] 105% | viability [5] 101% | inhibition [6] 1.54% | RAM network inhibition [7] 1.15%

CCC(CC)C(=O)Nc1ccccc1NC(C)=O
inactive: growth inhibition [1] -3.13% | growth inhibition [2] 0.295% | viability increase [3] 0.4% | viability [4] 99.8% | viability [5] 98% | inhibition [6] 0.36% | RAM network inhibition [7] 4.35%

CCOC(=O)c1[nH]c(C)c(C(=O)Nc2ccc(C)c(C)c2)c1C
inactive: growth inhibition [1] -12.6% | growth inhibition [2] -10.7% | viability increase [3] -4.91% | viability [4] 64.1% | viability [5] 45.9% | inhibition [6] 1.46% | RAM network inhibition [7] 1.84%

COc1cccc(C(=O)Nc2nnc(-c3cccs3)o2)c1
inactive: growth inhibition [1] -16.4% | growth inhibition [2] -17% | viability increase [3] -4.26% | viability [4] 44.8% | viability [5] 56.3% | inhibition [6] 0.07% | RAM network inhibition [7] 0.16%

CCCCCn1c(SCCOCC)nc2c1c(=O)[nH]c(=O)n2C
inactive: growth inhibition [1] -10.1% | growth inhibition [2] -15.6% | viability increase [3] -0.61% | viability [4] 96.2% | viability [5] 97.2% | inhibition [6] 1.75% | RAM network inhibition [7] 4.65%

O=C(c1oc(=O)c2ccccc2c1-c1ccccc1)N1CCC(O)CC1
inactive: growth inhibition [1] -2.27% | growth inhibition [2] -0.17% | viability increase [3] -2.96% | viability [4] 97.6% | viability [5] 91.6% | inhibition [6] 1.25% | RAM network inhibition [7] 1.92%

Cc1ccc(S(=O)(=O)NCC(=O)N2CCOCC2)cc1
inactive: growth inhibition [1] -3.62% | growth inhibition [2] -10.3% | viability increase [3] -1.57% | viability [4] 103% | viability [5] 109% | inhibition [6] -0.085% | RAM network inhibition [7] 0.68%

CCCOc1ccc(S(=O)(=O)NCc2ccc(OC)cc2)cc1
inactive: growth inhibition [1] -0.685% | growth inhibition [2] -1.88% | viability increase [3] -1.41% | viability [4] 103% | viability [5] 103% | inhibition [6] 0.925% | RAM network inhibition [7] 7.26%

CCCNc1nc2c(c(=O)[nH]c(=O)n2C)n1CCc1ccccc1
inactive: growth inhibition [1] -3.82% | growth inhibition [2] 0.97% | viability increase [3] -1.3% | viability [4] 112% | viability [5] 103% | inhibition [6] 1.56% | RAM network inhibition [7] 5.88%

COC(=O)C1=C(C)N(Cc2cccnc2)C(=O)C1
inactive: growth inhibition [1] -10.7% | growth inhibition [2] -8.8% | viability increase [3] -1.77% | viability [4] 98.7% | viability [5] 102% | inhibition [6] 2.84% | RAM network inhibition [7] 5.02%

CS(=O)(=O)Nc1ccccc1Oc1ccccc1
inactive: growth inhibition [1] -4.92% | growth inhibition [2] 2.56% | viability increase [3] -0.66% | viability [4] 97.5% | viability [5] 92.8% | inhibition [6] -0.23% | RAM network inhibition [7] -0.46%

COc1ccc(CSc2nnnn2C)cc1F
inactive: growth inhibition [1] -3.21% | growth inhibition [2] 4.8% | viability increase [3] -0.89% | viability [4] 91.4% | viability [5] 95% | inhibition [6] 2.62% | RAM network inhibition [7] -0.46%

CCOC(=O)C1=C(N)OC2=C(C(=O)CCC2)C1c1ccccc1OCC (stereo not drawn)
inactive: growth inhibition [1] -3.85% | growth inhibition [2] -4.66% | viability increase [3] -0.08% | viability [4] 100% | viability [5] 103% | inhibition [6] 1.05% | RAM network inhibition [7] 8.68%

Cc1ccccc1-c1nc(CN2CCC(C(=O)N3CCN(c4ccccn4)CC3)CC2)c(C)o1
inactive: growth inhibition [1] -7.71% | growth inhibition [2] -18.8% | viability increase [3] -5.67% | viability [4] 61.6% | viability [5] 67.7% | inhibition [6] 1.33% | RAM network inhibition [7] -0.47%

COc1ccccc1C1CC(=O)NC(SCC(=O)Nc2ccccc2)=C1C#N (stereo not drawn)
inactive: growth inhibition [1] 4.78% | growth inhibition [2] -11.8% | viability increase [3] 1.09% | viability [4] 93.2% | viability [5] 88.2% | inhibition [6] 3.57% | RAM network inhibition [7] 1.38%

O=C(Cn1cnc2c(nnn2-c2ccccc2)c1=O)NCCc1ccccc1
inactive: growth inhibition [1] -0.435% | growth inhibition [2] -10.4% | viability increase [3] -1.04% | viability [4] 105% | viability [5] 100% | inhibition [6] 0.75% | RAM network inhibition [7] 3.12%

O=C(Nc1ccccc1C1CC1)c1cccs1
inactive: growth inhibition [1] -10.4% | growth inhibition [2] -19.7% | viability increase [3] 1.09% | viability [4] 95% | viability [5] 96.9% | inhibition [6] 1.16% | RAM network inhibition [7] 0.36%

CCCCOc1ccc(NC(=O)C2CC=CCC2C(=O)O)cc1 (stereo not drawn)
inactive: growth inhibition [1] -5.44% | growth inhibition [2] -26.4% | viability increase [3] -2.19% | viability [4] 81.9% | viability [5] 79.5% | inhibition [6] 0.51% | RAM network inhibition [7] 0.37%

COc1ccc(NC(=O)C2CCCN2S(=O)(=O)c2ccc(F)cc2)cc1 (stereo not drawn)
inactive: growth inhibition [1] -11.8% | growth inhibition [2] -12.7% | viability increase [3] -0.14% | viability [4] 109% | viability [5] 99.2% | inhibition [6] 1.87% | RAM network inhibition [7] -1.32%

Cc1ccccc1-c1noc(-c2cccs2)n1
inactive: growth inhibition [1] 8.34% | growth inhibition [2] 6.79% | viability increase [3] -4.68% | viability [4] 94% | viability [5] 90.4% | inhibition [6] 2.11% | RAM network inhibition [7] 6%

O=C(Nc1nc2cc3c(cc2s1)OCO3)C1=COCCO1
inactive: growth inhibition [1] -9.14% | growth inhibition [2] -31.3% | viability increase [3] -6.84% | viability [4] 45.8% | viability [5] 41.3% | inhibition [6] 1.75% | RAM network inhibition [7] 5.3%

COC(=O)CSc1ccc2nnc(-c3ccc(OC)c(OC)c3)n2n1
inactive: growth inhibition [1] -10.3% | growth inhibition [2] -18.4% | viability increase [3] -0.56% | viability [4] 106% | viability [5] 107% | inhibition [6] -0.01% | RAM network inhibition [7] 3.82%

CSC1=NCCN1C(=O)C(C)Oc1ccccc1 (stereo not drawn)
inactive: growth inhibition [1] 1.44% | growth inhibition [2] -0.77% | viability increase [3] 1.74% | viability [4] 101% | viability [5] 99.2% | inhibition [6] 0.34% | RAM network inhibition [7] 0.46%

O=S(=O)(Nc1cccc(-c2nc3cccnc3s2)c1)c1ccc2c(c1)OCCO2
inactive: growth inhibition [1] -0.93% | growth inhibition [2] 13.3% | viability increase [3] 0.73% | viability [4] 97.7% | viability [5] 85.3% | inhibition [6] 3.69% | RAM network inhibition [7] 5.51%
